# TRPC4 potent: allosterically enhances the mouse TRPC4 cation channel | HEK293 TRPC4beta/mu-opioid, DAMGO EC20, Fluo-4 Ca2+ flux; active compounds read high | B-score at 10 µM | 310,000 tested, 0.42% active;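 active = B-score of calcium response area above 5 SD of library B-scores, with initial fluorescence ratio within 5 SD of library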;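 note: B-score of integrated fluorescence ratio over time as area under calcium response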
# Target sequence (Q9QUQ5 whole entry, looked up): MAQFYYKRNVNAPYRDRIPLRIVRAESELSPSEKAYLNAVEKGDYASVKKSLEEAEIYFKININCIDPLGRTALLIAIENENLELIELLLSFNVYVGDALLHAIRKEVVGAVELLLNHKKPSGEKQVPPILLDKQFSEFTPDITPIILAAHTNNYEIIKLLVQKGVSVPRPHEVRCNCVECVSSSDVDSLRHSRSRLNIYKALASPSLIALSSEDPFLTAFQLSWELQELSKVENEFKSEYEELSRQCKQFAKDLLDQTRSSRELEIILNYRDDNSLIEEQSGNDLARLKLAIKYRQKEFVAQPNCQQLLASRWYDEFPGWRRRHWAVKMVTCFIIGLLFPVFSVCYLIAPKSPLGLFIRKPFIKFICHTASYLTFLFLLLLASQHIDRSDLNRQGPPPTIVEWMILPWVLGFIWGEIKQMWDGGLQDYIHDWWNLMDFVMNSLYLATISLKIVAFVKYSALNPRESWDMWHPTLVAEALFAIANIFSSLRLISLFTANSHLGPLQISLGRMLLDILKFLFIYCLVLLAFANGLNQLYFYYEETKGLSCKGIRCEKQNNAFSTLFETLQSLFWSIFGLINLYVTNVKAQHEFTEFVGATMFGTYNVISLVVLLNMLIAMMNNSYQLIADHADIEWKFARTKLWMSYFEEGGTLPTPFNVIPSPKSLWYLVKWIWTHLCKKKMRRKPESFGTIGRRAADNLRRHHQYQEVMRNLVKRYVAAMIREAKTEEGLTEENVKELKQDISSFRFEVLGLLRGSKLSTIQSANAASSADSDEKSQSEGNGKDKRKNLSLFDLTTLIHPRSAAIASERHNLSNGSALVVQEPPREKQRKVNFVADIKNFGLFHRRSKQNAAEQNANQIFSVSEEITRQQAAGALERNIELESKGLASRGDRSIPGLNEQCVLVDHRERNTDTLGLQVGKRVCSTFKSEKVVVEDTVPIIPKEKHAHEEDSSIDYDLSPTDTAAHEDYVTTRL
# TRPC6 inh: inhibitors of mouse TRPC6 channel. Q61143. HEK293-TRPC6, membrane potential dye, ACh-evoked depolarization; active compounds read low. B-score at 10 µM. 310,000 tested, 1.1% active. AID 2553;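 active = B-score under library mean minus 3 SD, initial fluorescence not abnormally high, positive integrated signal ratio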;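 note: B-score derived from integrated fluorescence ratio over the kinetic read; more negative B-score means stronger inhibition of depolarization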
# TRPC4 act: opens the mouse TRPC4 cation channel | Q9QUQ5 | HEK293 TRPC4beta/mu-opioid, Fluo4 calcium fluorescence; active compounds read high | B-score at 10 µM | 310,000 tested, 0.49% active | AID 2237;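 active = B-score above 5 SD of library B-scores, and initial fluorescence ratio not above library mean plus 5 SD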;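 note: positive B-score marks a calcium rise read as TRPC4 activation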
#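 system = HEK293 cells stably co-expressing mouse TRPC4beta and mu-opioid receptor | schedule = Fluo4 dye loading 45 min at room temperature, 110 s recording | measure = B-scored integrated calcium fluorescence ratio | signal = Fluo4 calcium-sensitive dye fluorescence, kinetic, 1 Hz baseline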
# TRPC6 activator: activates the mouse TRPC6 cation channel. Q61143. HEK293-TRPC6 membrane potential dye fluorescence; active compounds read high. B-score at 10 µM. 310,000 tested, 0.13% active. AID 2550;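 active = B-score of the integrated fluorescence ratio above library mean plus 3 SD, and starting fluorescence ratio within library mean plus 5 SD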;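 note: higher score means more depolarization so channel activation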
# TRPC4 inh: TRPC4 (mouse) channel inhibition | HEK293 TRPC4beta/mu-opioid, DAMGO-evoked Fluo4 calcium flux; active compounds read low | B-score at 10 µM | Q9QUQ5 | 300,000 tested, 0.39% active;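 active = B-score over 3 SD under the library average, no early fluorescence shift, positive overall ratio signal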
#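 Assay system: HEK293 cells with stable TRPC4beta plus mu-opioid receptor expression. Dosing: single dose. Measured by: Fluo4 Ca2+ flux fluorescence. Also added: DAMGO in two steps, submaximal then maximal. Read-out: B score from integrated Fluo4 fluorescence ratio.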
# TRPC4 sel inh 2: mouse TRPC4 off-target activity of TRPC6 inhibitors, second screen | 920 tested, 42% active | HEK293 TRPC4/MOR, membrane potential dye fluorescence; channel activated by saturating DAMGO dose | shares compounds with TRPC6 inh | inhibition, % at 10 µM;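 active = compounds whose fluorescence signal differed from control wells by over 3 SD, either direction, in both duplicate plates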
# TRPC4 spec: tests whether TRPC6 inhibitors also affect mouse TRPC4; 920 tested, 61% active; shares compounds with TRPC6 inh; HEK293 TRPC4/mu-opioid, membrane potential fluorescence; activity change, negative = inhibition, % at 10 µM;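 active = rise or fall in signal beyond 3 SD of buffer-only wells in both replicate plates, either sign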;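 note: integrated kinetic ratio of fluorescence range over baseline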
# HEK293 MPD ctr 2-1: second check of TRPC6 inhibitor effects in parental HEK293 cells | shares compounds with TRPC6 inh | parental HEK293 membrane potential dye fluorescence; maximal acetylcholine challenge after compound addition | signal change vs control, % at 10 µM | 920 tested, 31% active | AID 2779;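 active = membrane potential signal moving either way by over 3 SD of the maximum-effect control, in both duplicate plates, meaning non-specific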
# HEK293 MPD ctr-1: parental HEK293 nonspecific activity of TRPC6 inhibitors | membrane potential signal change, % at 10 µM | 920 tested, 60% active | parental HEK293 membrane potential dye fluorescence | shares compounds with TRPC6 inh | AID 2780;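 active = membrane potential signal shifting up or down by more than 3 SD of buffer-only wells, on both duplicate plates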
# HEK293 MPD ctr-2: counter-screen for TRPC6 modulators: effect in parental HEK293 cells; membrane potential dye fluorescence; membrane potential signal change, % at 10 µM; 2,400 tested, 51% active; shares compounds with TRPC6 inh;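 active = membrane potential signal moves up or down beyond 5 SD from buffer-only wells, on both duplicate plates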
# HEK293 MPD ctr 2-2: second counter-screen for TRPC6 modulators: effect in parental HEK293 cells; shares compounds with TRPC6 inh; membrane potential dye fluorescence; after compound, maximal acetylcholine stimulation; inhibition, % at 10 µM; 2,400 tested, 14% active;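 active = membrane potential signal drops by more than 5 SD from the mean control signal, in both duplicate plates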;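 note: plate controls were acetylcholine ECmax control wells for no effect and buffer only wells for full effect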
# TRPC4 ctr mod: mouse TRPC4 off-target activity of TRPC6 modulators; shares compounds with TRPC6 inh; HEK293 TRPC4/mu-opioid, membrane potential fluorescence; percent change from control (negative = decrease, positive = increase), % at 10 µM; 2,400 tested, 69% active;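 active = membrane potential signal moved up or down beyond 5 SD of buffer control wells, in both duplicate plates, actives on both sides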;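 note: plate controls were assay buffer wells for no effect and DAMGO maximal-effect wells for full effect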
# TRPC4/MOR inh 2: second check of whether TRPC6 modulators also affect mouse TRPC4. shares compounds with TRPC6 inh. HEK293 TRPC4/mu-opioid, membrane potential dye fluorescence; stimulated with maximal-effect DAMGO. inhibition, % at 10 µM. 2,400 tested, 55% active. AID 488928;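 active = drop in membrane potential signal beyond 5 SD of the control wells in both duplicate plates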;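 note: TRPC4 counter screen for TRPC6 hits run under conditions tuned for TRPC6 not TRPC4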
# TRPC6 inh conf: mouse TRPC6 inhibitor confirmation | HEK293-TRPC6, membrane potential dye, ACh-evoked depolarization | 3,300 tested, 43% active | inhibition, % at 10 µM | shares compounds with TRPC6 inh;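 active = fluorescence ratio falls more than 5 SD below the full-stimulation control mean, in both duplicate runs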;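 note: integrated fluorescence ratio of peak minus minimum over baseline after agonist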
# TRPC6 act conf: confirmation of mouse TRPC6 activators | HEK293-TRPC6 membrane potential dye fluorescence, FDSS | AID 488961 | shares compounds with TRPC6 inh | 2,800 tested, 11% active | activation, % at 10 µM;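 active = ratio signal rise beyond 5 SD above unstimulated control wells' mean, seen in both duplicate runs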;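 note: plate controls were buffer EC0 wells for no effect and acetylcholine ECmax response for full effect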
# The depositor's hits bear a star; i = inactive; nt = no result given. Shown are actives, neighbours in structure and some others; about 2.3% of the full set was active somewhere.
SMILES,TRPC4 potent,TRPC6 inh,TRPC4 act,TRPC6 activator,TRPC4 inh,HEK293 MPD ctr-2,HEK293 MPD ctr 2-2,TRPC4 ctr mod,TRPC4/MOR inh 2,TRPC6 inh conf,TRPC6 act conf,others
O=C(c1sc2ccccc2c1Cl)N(Cc1ccccc1Cl)C1CCS(=O)(=O)C1 (stereo not drawn),i,i,i,i,i,nt,nt,nt,nt,nt,nt,
CCOC(=O)C1CCCCN1C(=O)CCn1nnnc1CN1CCOCC1 (stereo not drawn),i,i,i,i,i,nt,nt,nt,nt,nt,nt,
Cc1c(OCC(=O)NCCN2CCOCC2)ccc2c3c(c(=O)oc12)CCC3,i,-5.2*,i,i,i,i,i,-14%*,i,i,i,
NC(=O)C1CCN(CC(O)COCc2ccccc2Cl)CC1 (stereo not drawn),i,i,i,i,i,nt,nt,nt,nt,nt,nt,
c1csc(C2Nc3ccccc3-c3nc4ccccc4n32)c1 (stereo not drawn),i,-6.6*,i,i,i,nt,nt,nt,nt,i,i,TRPC4 sel inh 2=i;TRPC4 spec=9.1%*;HEK293 MPD ctr 2-1=i;HEK293 MPD ctr-1=2.3%*
N=c1sccn1CC(=O)Nc1ccc(Cl)cc1[N+](=O)[O-],i,i,i,i,i,nt,nt,nt,nt,nt,nt,
Cc1cc(Cl)ccc1N1C(=O)CC(NNC(=O)c2cccnc2)C1=O (stereo not drawn),i,i,i,i,i,nt,nt,nt,nt,nt,nt,
O=C(NCc1ccccc1)C1=C[C@H](C2CC2)C[C@H](OCCCCO)O1,i,i,i,i,i,nt,nt,nt,nt,nt,nt,
COc1ccc(C(=O)NC(=S)Nc2ccc3[nH]c(=O)[nH]c3c2)c(OC)c1,i,i,i,i,i,nt,nt,nt,nt,nt,nt,
COc1ccc(CCn2c(=N)c(C(=O)NCCN3CCOCC3)cc3c(=O)n4cccc(C)c4nc32)cc1OC,i,i,i,i,i,nt,nt,nt,nt,nt,nt,
CC1CCN(c2nc3ccc(C(=O)N4CCN(Cc5ccccc5)CC4)cc3s2)CC1,i,i,i,i,i,nt,nt,nt,nt,nt,nt,
COc1ccccc1Nc1nnc(SCC(=O)NC(=O)Nc2ccc3c(c2)OCCO3)s1,i,i,i,i,i,nt,nt,nt,nt,nt,nt,
CC(C)(C)CC(C)(C)NC(=O)/C=C/C(=O)O,i,i,i,i,i,nt,nt,nt,nt,nt,nt,
Nc1c2c(nc3ccccc13)N(C1CCCCC1)CC2,i,-12*,i,i,-6*,nt,nt,nt,nt,109%*,i,TRPC4 sel inh 2=27%*;TRPC4 spec=-28%*;HEK293 MPD ctr 2-1=-2.5%*;HEK293 MPD ctr-1=-388%*
CCn1c(SCC(N)=O)nc2sc3c(c2c1=O)CCN(C)C3,i,-6*,i,i,i,-203%*,i,-36%*,36%*,44%*,i,
Cc1ccc(Cl)cc1N1CCN(C(=O)c2ccc(NS(=O)(=O)c3c(C)noc3C)cc2)CC1,i,-6.2*,i,i,i,i,i,i,i,70%*,nt,
COC(=O)C1=NN(C(=O)c2ccc(Cl)cc2)C(O)(c2ccccc2)C1 (stereo not drawn),i,i,59*,16*,i,321%*,i,73%*,i,nt,190%*,
Cc1cc(N2CCN(S(=O)(=O)c3ccc(Cl)cc3)CC2)c2ccccc2n1,i,-5.1*,i,i,i,-75%*,i,-22%*,72%*,i,i,
COC(CNC(=O)c1ccc2c(c1)ncn2-c1ccc(F)cc1F)OC,i,-5*,i,i,i,i,i,40%*,72%*,i,nt,
COc1cc(C(C(=O)NC2CCCC2)N(CCO)C(=O)Cn2nnc(-c3ccc(C)o3)n2)ccc1O (stereo not drawn),i,i,i,i,i,nt,nt,nt,nt,nt,nt,
CCN(CC)CC(=O)Nc1c2c(nc3ccccc13)N(C)CC2,i,-7.5*,i,i,i,-213%*,i,-30%*,54%*,48%*,i,
O=C(NC1CC1)c1c[nH]c2ccc(S(=O)(=O)Nc3cccc(C(F)(F)F)c3)cc2c1=O,i,-5.2*,i,i,i,i,i,i,i,i,nt,
CC(C)CC(C(=O)NC(C)(C)C)N(Cc1ccccc1Cl)C(=O)c1snc(C(N)=O)c1N (stereo not drawn),i,i,i,i,i,nt,nt,nt,nt,nt,nt,
CC(Nc1nc(-c2ccccc2)nc2ccccc12)c1ccccc1 (stereo not drawn),i,-7.3*,i,i,i,nt,nt,nt,nt,i,i,TRPC4 sel inh 2=i;TRPC4 spec=-9.5%*;HEK293 MPD ctr 2-1=i;HEK293 MPD ctr-1=i
CN(C)C=NCCn1c(N2CCOCC2)nc2c1c(=O)n(C)c(=O)n2C,i,-7.1*,i,i,i,-274%*,i,-44%*,35%*,i,i,
CCOc1ccc(NS(=O)(=O)c2ccc(C(=O)NCc3ccncc3)cc2)cc1,i,i,i,i,i,nt,nt,nt,nt,nt,nt,
Cc1nn(C)c(Sc2ccccn2)c1[N+](=O)[O-],i,i,i,i,i,nt,nt,nt,nt,nt,nt,
CCOc1ccc(Nc2cc(C)nc3ccc(C)cc23)cc1,i,-6.4*,i,i,i,-135%*,i,-29%*,58%*,50%*,i,
CC1CCN(CCCNC(=O)c2coc3nc4ccccc4nc23)CC1,i,-5.1*,i,i,i,i,i,-16%*,46%*,i,i,

# Screening results deposited in PubChem BioAssay by Johns Hopkins Ion Channel Center.
